This note sets out measurements from ChEMBL document CHEMBL3272058, “Synthesis, structure, and reactivity of adenosine cyclic 3',5'-phosphate benzyl triesters” (J Med Chem, 1977).

Usually half-life stands for how long it takes for the measured level to halve.

Data set [1] is filed under the species Bos taurus. Nature of the data set: Activation of bovine brain cAMP-dependent protein kinase assessed as transfer of p32 to histone using [gamma-32P]ATP at 10^-7 M relative to cAMP triester. The method, boiled down:
(§1)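 Bovine brain cAMP-dependent protein kinase was purified by DEAE-cellulose chromatography (about 1000 units/mg). The 0.2 mL mix held 50 mM Mops pH 6.5, 5 mM MgCl2, 7 mM mercaptoethanol, [γ-32P]ATP (1.3 Ci/mmol), 60 µg calf thymus histones, 15-25 µg kinase and triester or cAMP. It ran 5 min at 30 °C, reading 32P in acid-precipitable histones. Value is test-compound activity divided by cAMP activity.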

Data set [2] can be described thus: Half life in H2O at 5 uM at 50 degC by liquid chromatography. It counts as physicochemical. Particulars: water.
The nature of data set [3]: Half life in Mops buffer at pH 6.5 at 30 degC by liquid chromatography. It counts as physicochemical. The method, boiled down:
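Triester was held in Mops buffer, pH 6.5, at 30 °C. Products were separated by LC with UV monitoring at 258 nm, using integration or an internal standard. Half-life came from a pseudo-first-order kinetic fit.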

For data set [4], the species on record is Bos taurus. Nature of the data set: Activation of bovine brain cAMP-dependent protein kinase assessed as transfer of p32 to histone using [gamma-32P]ATP at 10^-6 M relative to cAMP triester. In a few lines: as §1
The species entered for data set [5] is Bos taurus. Nature of the data set: Activation of bovine brain cAMP-dependent protein kinase assessed as transfer of p32 to histone using [gamma-32P]ATP at 10^-5 M relative to cAMP triester. In a few lines: as §1
The test system of data set [6] is C6. Nature of the data set: Morphological alteration in rat C6 cells at 10^-3 M after 90 mins by microscopy. Particulars: c6, 1.5 h, 1000 µM. It counts as ADME, cell-based. The method, boiled down:
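Near-confluent C6 rat glioma cultures (about 5-9 x 10^5 cells per plate), grown in DME with 10% newborn calf serum, were given 10^-3 M of each triester with theophylline. After 90 min on a shaking table, morphological change was scored microscopically as the percentage of altered cells. + means 90-95% and - means 0% differentiation.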

The species entered for data set [7] is Bos taurus. Nature of the data set: Activation of bovine brain cAMP-dependent protein kinase assessed as transfer of p32 to histone using [gamma-32P]ATP at 10^-4 M relative to cAMP triester. The method, boiled down:
as §1

Data set [8] can be described thus: Retardation factor, Rf of the compound in […] solvent. It counts as physicochemical.
Data set [9] can be described thus: Retardation factor, Rf of the compound in ClCH2CH2Cl-EtOH solvent.
Data set [10] has as its system C6. Nature of the data set: Drug uptake in rat C6 cells assessed as morphologically differentiation at 10^-4 M after 50 mins by microscopy. It counts as ADME, cell-based. Particulars: c6, 50 min, 100 µM. In a few lines:
(§2)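 Growing C6 rat glioma cells were kept in DME with 10% newborn calf serum at 37 °C under 10% CO2. Near-confluent plates (about 5-9 x 10^5 cells) were exposed to triester with theophylline on a constantly moving shaking table. The percentage of morphologically altered cells was estimated by microscopy at intervals, with an error of 5-10%.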

Data set [11] has as its system C6. Nature of the data set: Drug uptake in rat C6 cells assessed as morphologically differentiation at 10^-4 M after 20 mins by microscopy. It counts as ADME, cell-based. The settings on record: c6, 20 min, 100 µM. The method, boiled down:
as §2

Data set [12] deals with C6. Nature of the data set: Drug uptake in rat C6 cells assessed as cAMP level per of protein at 10^-4 M after 90 mins. It counts as ADME, cell-based. Particulars: c6, 1.5 h, 100 µM. In a few lines: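 C6 glioma cells were grown in DME with 10% newborn calf serum at 37 °C under 10% CO2 and treated with triester plus theophylline. After 90 min, internal cAMP was measured by Gilman's method and related to protein, using a bovine serum albumin standard.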

The test system of data set [13] is C6. Nature of the data set: Drug uptake in rat C6 cells assessed as morphologically differentiation at 10^-4 M after 90 mins by microscopy. It counts as ADME, cell-based. Particulars: c6, 1.5 h, 100 µM. The method, boiled down:
as §2

The test system of data set [14] is C6. Nature of the data set: Drug uptake in rat C6 cells assessed as cAMP level per of protein at 10^-3 M after 90 mins. Particulars: c6, 1.5 h, 1000 µM. It counts as ADME, cell-based.
For data set [15], the system named is C6. As to the kind of experiment: Drug uptake in rat C6 cells assessed as morphologically differentiation at 10^-3 M after 50 mins by microscopy. It counts as ADME, cell-based. The settings on record: c6, 50 min, 1000 µM.
Data set [16] relates to C6. As to the kind of experiment: Drug uptake in rat C6 cells assessed as morphologically differentiation at 10^-3 M after 90 mins by microscopy. It counts as ADME, cell-based. The settings on record: c6, 1.5 h, 1000 µM.
Data set [17] deals with C6. As to the kind of experiment: Drug uptake in rat C6 cells assessed as morphologically differentiation at 10^-3 M after 20 mins by microscopy. It counts as ADME, cell-based. The settings on record: c6, 20 min, 1000 µM.
Data set [18] in a line: Photolysis mediated drug hydrolysis assessed as half life under 366 nm irradiation by liquid chromatography. It counts as physicochemical. In a few lines: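 The o-nitrobenzyl ester, 4 mM in Me2SO-phosphate buffer pH 7.1 (1:10 v/v), was irradiated at 366 nm with a 320 nm cut-off, at 37 °C and 6 cm from the source. Half-life was estimated from the rate of cAMP formation followed by LC.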

Consider `Nc1ncnc2c1ncn2[C@@H]1O[C@@H]2CO[P@](=O)(OCc3ccc([N+](=O)[O-])cc3)O[C@H]2[C@H]1O`, for which the Ratio in the data set listed under Bos taurus [1] is 0; in the data set listed under Bos taurus [4], 0; in the data set filed under Bos taurus [5], 0.24; in the data set listed under Bos taurus [7], 0.54. Further, the half-life at 5 µM in [2] was 240 h. The compound further had a half-life in data set [3] of 9.5 h. In addition, the Activity in the data set on C6 [6] worked out at 90%. The Rf in data set [8] stood at 0.43; in data set [9] it was 0.34.

With `NC[C@H](O)c1ccc(O)c(O)c1.O=C(O)C(O)C(O)C(=O)O`, the Activity in the data set with C6 [10] came to 80%; with C6 [11], 50%; in the data set with C6 [12], 250 pmol/mg; in the data set on C6 [13], 90%.

Turning to `Nc1ncnc2c1ncn2[C@@H]1O[C@@H]2COP(=O)(OCc3ccccc3)O[C@H]2[C@H]1O` (single isomer, unassigned) [listing 1 of 2 here], the Ratio in the data set filed under Bos taurus [1] was 0; in the data set filed under Bos taurus [4] it was 0.09; in the data set filed under Bos taurus [5] it was 0.59; in the data set filed under Bos taurus [7] it was 0.45.

`CCO[P@@]1(=O)OC[C@H]2O[C@@H](n3cnc4c(N)ncnc43)[C@H](O)[C@@H]2O1`: the Ratio in the data set listed under Bos taurus [1] is 0; in the data set listed under Bos taurus [4] it was 0; in the data set filed under Bos taurus [5] it was 0.06; in the data set listed under Bos taurus [7] it was 0.14. In [3], this compound showed a half-life of 9.5 h. In the data set with C6 [6], this compound came in with an Activity of 0%. The figures for the Rf in data set [8] and in data set [9] were 0.4 and 0.3, respectively.

Regarding `Nc1ncnc2c1ncn2[C@@H]1O[C@@H]2CO[P@@](=O)(OCc3ccc([N+](=O)[O-])cc3)O[C@H]2[C@H]1O`, the Ratio in the data set listed under Bos taurus [1] is 0; in the data set filed under Bos taurus [4], 0.04; in the data set filed under Bos taurus [5], 0.49; in the data set filed under Bos taurus [7] it was 1.01. The half-life at 5 µM in data set [2] was 73 h. The compound also had a half-life in data set [3] of 3 h. Moreover, in the data set on C6 [6], the Activity was found to be 90%. Besides, the Rf in data set [8] turned out to be 0.37; in [9], 0.25.

Consider `Nc1ncnc2c1ncn2[C@@H]1O[C@@H]2CO[P@@](=O)(OCc3ccccc3)O[C@H]2[C@H]1O`, for which the Ratio in the data set filed under Bos taurus [1] came to 0.03; in the data set filed under Bos taurus [4], 0.49; in the data set filed under Bos taurus [5], 1; in the data set filed under Bos taurus [7], 1.22. The compound further showed a half-life at 5 µM in data set [2] of 0.5 h. The half-life in data set [3] is 3 h. The compound further yielded an Activity in the data set with C6 [6] of 90%. Also, the Rf in data set [8] was determined as 0.35; in [9], 0.25.

In the case of `Cc1ccc(CO[P@@]2(=O)OC[C@H]3O[C@@H](n4cnc5c(N)ncnc54)[C@H](O)[C@@H]3O2)cc1`, the Activity was found to be 225 pmol/mg in the data set with C6 [14]; 30% with C6 [10]; 60% with C6 [15]; 10% with C6 [11]; 90% in the data set with C6 [16]; 70 pmol/mg in the data set on C6 [12]. Besides, the Activity in the data set on C6 [6] was 90%; in the data set on C6 [13], 80%; in the data set on C6 [17], 20%. This compound showed a half-life at 5 µM in [2] of 0.1 h. The same compound had a half-life in [3] of 9.5 h. For the same compound, the values for the Rf in [8] and in data set [9] were 0.45 and 0.26, respectively.

Take `CO[P@]1(=O)OC[C@H]2OC(n3cnc4c(N)ncnc43)[C@H](O)[C@@H]2O1` (single isomer, unassigned): the Activity with C6 [6] turned out to be 0%.

Turning to `CO[P@@]1(=O)OC[C@H]2O[C@@H](n3cnc4c(N)ncnc43)[C@H](O)[C@@H]2O1`, the Activity in the data set with C6 [6] turned out to be 0%.

With `COP1(=O)OC[C@H]2O[C@@H](n3cnc4c(N)ncnc43)[C@H](O)[C@@H]2O1` (stereo partly specified), the Ratio in the data set filed under Bos taurus [1] is 0; in the data set listed under Bos taurus [4] it was 0.05; in the data set listed under Bos taurus [5], 0.52; in the data set listed under Bos taurus [7], 0.67. The Rf in data set [8] stood at 0.33; in [9], 0.18.

As to `CCO[P@]1(=O)OC[C@H]2O[C@@H](n3cnc4c(N)ncnc43)[C@H](O)[C@@H]2O1`, the Ratio in the data set filed under Bos taurus [1] is 0; in the data set listed under Bos taurus [4], 0; in the data set filed under Bos taurus [5], 0.06; in the data set filed under Bos taurus [7], 0.58. The same compound had a half-life in [3] of 3 h. The Activity in the data set on C6 [6] is 0%. The Rf was determined as 0.35 in data set [8] and 0.19 in data set [9].

`Nc1ncnc2c1ncn2[C@@H]1O[C@@H]2CO[P@](=O)(OCc3ccccc3[N+](=O)[O-])O[C@H]2[C@H]1O`: the Ratio is 0 in the data set listed under Bos taurus [1], 0 in the data set listed under Bos taurus [4], 0.05 in the data set filed under Bos taurus [5] and 0.34 in the data set listed under Bos taurus [7]. The half-life at 5 µM in [2] was 300 h. In addition, the half-life in [3] was 9.5 h; in [18] it was 1.1 h. The Activity in the data set with C6 [6] is 90%. The figures for the Rf in data set [8] and in data set [9] were 0.44 and 0.39, respectively.

For the compound `Nc1ncnc2c1ncn2[C@@H]1O[C@@H]2COP(=O)(OCc3ccccc3)O[C@H]2[C@H]1O` (stereo partly specified), the Ratio in the data set listed under Bos taurus [1] amounted to 0.07; in the data set listed under Bos taurus [4] it was 0.46; in the data set listed under Bos taurus [5] it was 0.84; in the data set listed under Bos taurus [7] it was 0.66.

`Nc1ncnc2c1ncn2[C@@H]1O[C@@H]2COP(=O)(OCc3ccccc3)O[C@H]2[C@H]1O` (single isomer, unassigned) [listing 2 of 2 here] had a half-life at 5 µM in [2] of 2.2 h. In addition, in [3], the half-life is 9.5 h. In the data set on C6 [6], this compound showed an Activity of 90%. The Rf was determined as 0.46 in data set [8] and 0.39 in data set [9].

For `Nc1ncnc2c1ncn2[C@@H]1O[C@@H]2CO[P@@](=O)(OCc3ccccc3[N+](=O)[O-])O[C@H]2[C@H]1O`, the Ratio in the data set filed under Bos taurus [1] is 0; in the data set listed under Bos taurus [4] it was 0.04; in the data set filed under Bos taurus [5], 0.59; in the data set filed under Bos taurus [7], 1.28. Further, the half-life at 5 µM in data set [2] is 83 h. The half-life in [3] is 3 h; in [18], 0.867 h. The same compound gave an Activity in the data set with C6 [6] of 90%. Moreover, the Rf in data set [8] came to 0.39; in data set [9], 0.26.
